Screens as filed in PubChem.
CendR NRP1 mod = alters CendR peptide binding to human NRP-1. inhibition, % at 25 µM. FAM-RPARPAR peptide binding to NRP-1, fluorescence polarization. 360,000 tested, 0.85% active. O14786;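 active = inhibition or corrected inhibition above about 18%, plus a signal ratio from 0.5 to 1.5, limit read from the data, passing the limit was not always enough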
DDE Tn7 FP inh = DD(E)-Tn7 binding inhibition, primary FP screen | 370,000 tested, 0.13% active | FP displacement of FITC-Tn7 peptide from fibrin DD(E); 0% = median of compound wells per plate | inhibition, % at 8.3 µM | AID 720508 | P02675;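 active = inhibition above the mean of compounds falling within the control limits plus 3 SD of them, cut at about 14% in these data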;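 note: 0% = plate median of compound wells and 100% = 10 µM Aha-Tn7 peptide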
Target sequence (P02675 whole entry, looked up): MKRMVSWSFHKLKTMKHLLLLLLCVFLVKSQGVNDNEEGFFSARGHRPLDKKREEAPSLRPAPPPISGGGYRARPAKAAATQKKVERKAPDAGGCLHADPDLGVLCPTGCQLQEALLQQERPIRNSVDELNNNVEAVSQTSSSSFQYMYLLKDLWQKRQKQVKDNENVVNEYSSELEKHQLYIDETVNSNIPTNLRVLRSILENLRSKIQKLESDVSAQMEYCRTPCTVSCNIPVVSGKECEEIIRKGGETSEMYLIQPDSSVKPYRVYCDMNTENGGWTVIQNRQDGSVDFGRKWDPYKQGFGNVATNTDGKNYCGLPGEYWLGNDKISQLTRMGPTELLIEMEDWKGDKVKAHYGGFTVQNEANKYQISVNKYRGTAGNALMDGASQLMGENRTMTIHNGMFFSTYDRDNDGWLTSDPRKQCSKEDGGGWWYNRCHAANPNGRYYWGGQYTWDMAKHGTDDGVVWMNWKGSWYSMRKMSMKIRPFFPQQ
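Assay system: Fibrin-DD(E) protein isolated from polymerized human fibrin clots; read-out basis: percent inhibition; medium: Tris/NaCl/CaCl2 buffer, pH 7.8; signal: FP measurement; incubation: 10 min plus 3 h, room temperature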
KLK7 zymogen act = activates the human kallikrein-7 zymogen. 370,000 tested, 0.9% active. purified proKLK7, EDANS-DABCYL substrate fluorescence; 100% is mature enzyme control, 0% vehicle. P49862. activation, % at 7 µM;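 active = activation above the mean of all tested compounds plus 3 SD, computed per campaign excluding outliers beyond control limits, cut at about 13% in these data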
Target sequence (P49862 whole entry, looked up): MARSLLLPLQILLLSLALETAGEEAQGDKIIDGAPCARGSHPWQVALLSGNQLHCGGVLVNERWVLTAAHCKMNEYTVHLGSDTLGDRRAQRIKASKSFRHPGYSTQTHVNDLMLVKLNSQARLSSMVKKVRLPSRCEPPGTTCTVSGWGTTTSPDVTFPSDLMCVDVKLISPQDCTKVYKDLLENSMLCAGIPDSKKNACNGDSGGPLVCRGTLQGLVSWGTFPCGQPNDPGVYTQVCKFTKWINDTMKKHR
CRFR2-BP antag = blocks CRF-induced signaling of the CRF-BP/CRF-R2 complex. HEK293 CRF-R2/CRF-BP, CRF-induced calcium fluorescence. inhibition, % at 11.8 µM. 350,000 tested, 0.59% active. AID 588475;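 active = inhibition of the ligand-induced calcium signal above about 50% at the single tested concentration, limit read from the data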
CRFBP-R2 agonist = CRF-BP/CRF-R2 complex agonism | AID 588473 | activation, % at 13.2 µM | HEK293 CRF-R2/CRF-BP, calcium dye fluorescence (FLIPR); percent of saturating CRF peptide response | 350,000 tested, 0.46% active;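 active = activation of at least 50%, plus an integration ratio under a set limit after plate pattern correction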;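 note: plate controls were neutral control wells without compound for no effect and CRF at EC100 for full effect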
DDE Tn6 FP inh = disrupts Tn6 cyclic peptide binding to fibrin D-Dimer-E complex; 370,000 tested, 0.21% active; Fibrin DD(E) TRITC-Tn6 fluorescence polarization displacement; P02675; inhibition, % at 8.3 µM; AID 720509;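 active = inhibition above a per-campaign cutoff: mean of compounds within control limits plus 3 SD, cut at about 15% in these data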;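 note: 0% = median of all compound wells on the plate and 100% = blocking peptide control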
KLK7 act conf = confirmation of human kallikrein-7 zymogen activators; shares compounds with KLK7 zymogen act; purified proKLK7, EDANS-DABCYL substrate fluorescence; scaled: vehicle 0, mature enzyme 100; activation, % at 7 µM; 3,200 tested, 68% active;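 active = activation, as change over the incubation, above the mean of all tested compounds plus 3 SD, cut at about 13% in these data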
EDANS interfere = counter-screen for kallikrein-7 activators: EDANS-DABCYL optical interference; 3,200 tested, 80% active; AID 686952; EDANS-DABCYL substrate fluorescence interference, no enzyme, 4 h; solvent 0%, active enzyme control 100%; activation, % at 7 µM; shares compounds with KLK7 zymogen act;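 active = activation above the all-compound mean plus 3 SD, ignoring values outside control-based bounds, cut at about 4.8% in these data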;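 note: value is the 4 h activation minus the activation read at time zero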
EDANS interf = optically interferes with EDANS-DABCYL fluorescence, kallikrein-7 activator counter-screen | EC50, µM | EDANS-DABCYL peptide fluorescence interference, no enzyme | shares compounds with KLK7 zymogen act | AID 720493 | 250 tested, 20% active;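 active = compounds that raise the fluorescence signal in this interference counterscreen, with EC50 at or below 10 µM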;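 note: intact quenched peptide substrate alone read at 355 nm excitation and 520 nm emission; signal is fluorescence gain from T0 to T4 after four hours at room temperature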
An asterisk follows results filed as active; / = not tested or not shown. This is a sample that favours compounds with a hit; in the whole collection about 2.9% have one here.

SMILES | CendR NRP1 mod | DDE Tn7 FP inh | KLK7 zymogen act | CRFR2-BP antag | CRFBP-R2 agonist | DDE Tn6 FP inh | KLK7 act conf | EDANS interfere | others
CCC(=O)N1CCc2cc(Br)c(S(=O)(=O)NC3CCN(Cc4ccccc4)CC3)cc21 | / | -1.1 | -0.1 | / | / | 5.3 | / | /
COc1ccc(-c2cc(C(F)(F)F)nc(SCC(N)=O)n2)cc1 | -7.3 | 3.4 | 15.1* | -11.8 | -2.1 | 0.1 | 5.5 | 6.6*
CCCCN1C(=O)C(C(=O)OCC)CC2=C1CCCC2=O (stereo not drawn) | 3.1 | -2.0 | 0.0 | 13.2 | -1.4 | 0.3 | / | /
CCOC(=O)COc1ccc2c(c1)C(=O)CC(C)(C)O2 | -4.2 | 0.1 | 18.5* | -1.8 | -0.2 | -4.5 | 66.5* | 67.0*
O=C(NCCO)Nc1ccc2nsnc2c1 | -8.6 | 7.2 | 21.9* | -3.3 | 0.1 | 3.3 | 39.8* | 40.7*
O=c1c2ccccc2n(Cc2ccno2)n1[C@@H](Cc1ccccc1)Cn1cc(C2CCCC2)nn1 | / | 6.1 | 0.4 | / | / | -0.1 | / | /
C/C(=N\NC(=O)CSc1nnc(-c2ccccc2)n1-c1ccc(C)cc1)c1ccc(-c2ccccc2)cc1 | / | 6.4 | -0.7 | / | / | -3.2 | / | /
COc1ccc(-c2cc(C(=O)OC3CCOC3=O)c3ccccc3n2)cc1 (stereo not drawn) | -8.9 | 1.0 | 97.0* | 2.1 | -0.5 | -0.9 | 8.9 | 11.7*
CCOC(=O)c1c(NC(=O)Cn2nnc3ccccc32)sc2c1CCC(C)C2 (stereo not drawn) | 10.5 | -8.8 | 0.2 | -6.2 | 2.9 | -7.8 | / | /
CCOc1ccc(-c2cc(C)n3nc(C(N)=O)cc3n2)cc1 | -6.4 | 2.9 | 30.2* | 9.3 | -3.0 | 2.5 | 49.5* | 55.5*
COc1cc2c(cc1OC)CN(CC(=O)Nc1cccc([N+](=O)[O-])c1)CC2 | -0.8 | -3.3 | 27.9* | 18.9 | -2.0 | -2.3 | 4.6 | 2.2
O=C(Nc1ccc(Cc2ccncc2)cc1)c1cc(F)c(F)cc1Cl | -7.1 | -1.5 | 0.3 | 7.4 | 0.7 | -3.9 | / | /
C=CCC[C@@H](Cc1ccc(F)cc1)C(=O)OC[C@@H](Cc1c[nH]c2ccccc12)NC(=O)[C@@H](CC=C)CC(=O)NCCO | -3.7 | -7.5 | 1.4 | -37.2 | -3.3 | -11.0 | / | /
CCCCC1(C)NC(=O)c2c(C)sc(C(=O)OCC)c2N1 (stereo not drawn) | -0.4 | 1.4 | 5.4 | -29.5 | 1.7 | 0.3 | / | /
COc1ccc(/C=C/C(=O)NC(=S)Nc2ccc(S(N)(=O)=O)cc2)cc1OC | -4.3 | 4.1 | 19.3* | 0.8 | -2.1 | -2.9 | 12.8* | 17.2*
COc1ccc([C@H]2OC(=O)C[C@H]2C(=O)N2CCN(c3ccccc3Cl)CC2)cc1OC | / | 3.3 | -0.6 | / | / | 1.2 | / | /
COc1ccc2cc(C(=O)C3CCCN(Cc4cccc(C)n4)C3)ccc2c1 (stereo not drawn) | 1.3 | 5.5 | 45.3* | 6.0 | -1.6 | -4.2 | -18.5 | -19.6
CSc1nc2[nH]c3c(c2c2nnnn12)CCCC3 | -3.5 | -4.6 | 14.2* | -12.1 | -7.6 | 6.0 | 7.2 | 9.8*
Cc1ccc(O)c(C(=O)C=Cc2ccccc2)c1 | 8.3 | -2.3 | 13.3* | 11.2 | -2.9 | 8.0 | 34.1* | 34.4*
CCOC(=O)c1cc2c(=O)n3ccccc3nc2n(CCOC)c1=NC(=O)c1ccncc1 | 3.0 | -4.8 | 23.9* | -19.9 | -3.5 | 3.2 | 8.2 | 12.8*
COc1ccc2c(c1)SCCC2=O | 5.7 | 3.1 | -1.7 | -1.9 | 0.8 | 4.7 | / | /
CC1(C)CC(=O)c2cc(OCC(=O)O)ccc2O1 | -7.3 | -7.7 | 13.8* | -6.0 | -0.7 | -2.4 | 41.7* | 48.1*
Cc1cc(-c2ccccc2)n2nc(C)c(C#N)c2n1 | 2.4 | -3.3 | 8.9 | 8.9 | -2.6 | 1.2 | / | /
COc1ccc(CNS(=O)(=O)/C=C/c2ccccc2CNC(=O)OC(C)(C)C)cc1 | / | -3.0 | 0.1 | / | / | -2.5 | / | /
CCOC(=O)c1c(-c2ccccc2)cn2c(C)cc(C)nc12 | 12.5 | 1.9 | 12.7* | 21.0 | -7.0 | -2.4 | 5.9 | -1.6
SMILES | CendR NRP1 mod | DDE Tn7 FP inh | KLK7 zymogen act | CRFR2-BP antag | CRFBP-R2 agonist | DDE Tn6 FP inh | KLK7 act conf | EDANS interfere | others
Cc1c(-n2cc(C(=O)O)c(=O)c3cc(F)c(N4CCCC(O)C4)c(F)c32)c(=O)n(-c2ccccc2)n1C (stereo not drawn) | -1.4 | -7.6 | 4.2 | -2.1 | -1.3 | -0.1 | / | /
CNc1cncc(-c2ccc(OC)cc2)n1 | -5.2 | -2.1 | 25.3* | / | / | 0.4 | 49.0* | 40.6* | EDANS interf=>69.5
Cn1c(=O)c2cc(NC(=O)CCc3ccc4c(c3)OCO4)ccc2n1Cc1ccc(F)cc1 | -5.5 | -1.5 | 31.6* | / | / | 8.0 | 64.8* | 71.9*
COc1ccccc1NS(=O)(=O)c1ccc(OC)c(OC)c1 | -5.8 | -6.4 | -0.2 | -48.1 | -1.3 | -4.5 | / | /
O=C(NC1CCCCN(Cc2cccc(Cl)c2)C1=O)c1cccc([N+](=O)[O-])c1 (stereo not drawn) | / | -6.1 | -0.2 | / | / | -3.4 | / | /
CN1C(=O)c2ccc(N3CCCC3)cc2C1=O | -3.0 | 2.4 | -33.8 | 17.3 | 18.8 | -2.0 | / | /
c1ccn2c(c1)nc1c2nc2ccccn21 | -4.0 | -4.0 | 81.3* | 4.0 | 1.1 | -5.8 | 70.1* | 72.7*
O=C(COC(=O)c1ccccc1O)NNC(=O)c1ccc(Br)cc1 | -8.9 | 3.2 | 4.1 | -3.9 | -0.7 | -0.4 | / | /
Cc1ccc2c(c1)c1c3n2CCN=C3CCC1 | -7.8 | 0.7 | 30.0* | 1.1 | -0.1 | -5.4 | 2.9 | 9.7*
CCOC(=O)N1C(=O)C[C@](Sc2ccc(OC)cc2)(C(=O)N2CCCC2)[C@H]1c1ccc(OC)cc1 | / | 6.8 | 0.7 | / | / | 2.3 | / | /
Cc1cccn2c(=O)c3cc(C#N)c(=NC(=O)c4ccco4)n(Cc4ccco4)c3nc12 | -32.1 | 7.8 | 9.0 | -5.9 | 4.5 | -3.2 | / | /
Oc1ccccc1-c1cc(C(F)(F)C(F)F)nc(-c2ccccc2)n1 | -3.1 | -3.1 | 0.0 | -78.3 | 1.7 | 5.4 | / | /
O=C(c1ccccc1F)N1C(=O)c2cccc3cccc1c23 | 5.8 | 3.2 | 7.7 | 8.3 | -0.5 | 5.2 | / | /
COCCC(=O)N1CCC(Oc2ccc(C(=O)NCCSC)cc2)CC1 | 4.8 | -7.8 | 0.0 | 8.8 | -2.4 | 2.5 | / | /
Cc1ccc(S(=O)(=O)NCCC(=O)Oc2ccc3ccc(=O)oc3c2)cc1 | -0.3 | -1.9 | 48.6* | 4.2 | 0.4 | 6.4 | 612.9* | 625.5*
